From ChEMBL document CHEMBL3232852, “Bexarotene prodrugs: targeting through cleavage by NQO1 (DT-diaphorase)” (Bioorg Med Chem Lett, 2014) come the findings set out here.

Series [1] in a line: Activity of pig liver esterase at 5 uM after 180 mins. The format is ADME, Sus scrofa. The following applies: 3 h. In short, it runs like this:
(§1)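 Porcine liver esterase at a final 76 µg/mL (1.3 U/mL) in tris buffer pH 7.4. Conjugates were incubated at 5 µM and monitored for ester cleavage and free bexarotene over 180 min and up to 24 h. Ethylbenzoate was the reference substrate at 100 µM.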

Series [2] addresses T1, NAD(P)H dehydrogenase [quinone] 1 (Homo sapiens, UniProt P15559). The series can be described thus: Prodrug conversion assessed as NQO1 (unknown origin)-mediated bexarotene formation at 5 uM by HPLC analysis in presence of 300 uM NADH followed by addition of NADH at 30 and 60 mins. In kind it is ADME. The settings on record: 1 h. In short, it runs like this: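 Same NQO1 incubation: 5 µM compound, 37 ± 1 °C, diaphorase 50 U/mL, 0.07% BSA and 300 µM NADH in tris pH 7.4. Extra NADH was added at 30 and 60 min to test cofactor depletion. Bexarotene formation was read by RP-18 HPLC, in triplicate.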

Series [3] addresses T1, NAD(P)H dehydrogenase [quinone] 1. The series is described as follows: Prodrug conversion assessed as NQO1 (unknown origin)-mediated bexarotene formation at 5 uM by HPLC analysis in presence of NADH. The format is ADME. A digest of the protocol: (§2)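 DMSO stocks were diluted 100-fold with tris buffer, and compound (5 µM) was incubated at 37 ± 1 °C with or without diaphorase (NQO1, 50 U/mL). The mix held 0.07% BSA and 300 µM NADH in tris pH 7.4. Bexarotene release was followed by RP-18 HPLC (acetonitrile/water); incubations ran up to 24 h, in triplicate.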

For series [4] the target is unchanged. The series can be described thus: Prodrug conversion assessed as NQO1 (unknown origin)-mediated bexarotene formation at 5 uM after 4 to 24 hrs by HPLC analysis in presence of NADH. The format is ADME. A digest of the protocol: as §2
The nature of series [5]: Activity of pig liver esterase at 100 uM after 7 mins. In kind it is ADME, Sus scrofa. In short, it runs like this: as §1

T1 sequence (P15559 whole entry): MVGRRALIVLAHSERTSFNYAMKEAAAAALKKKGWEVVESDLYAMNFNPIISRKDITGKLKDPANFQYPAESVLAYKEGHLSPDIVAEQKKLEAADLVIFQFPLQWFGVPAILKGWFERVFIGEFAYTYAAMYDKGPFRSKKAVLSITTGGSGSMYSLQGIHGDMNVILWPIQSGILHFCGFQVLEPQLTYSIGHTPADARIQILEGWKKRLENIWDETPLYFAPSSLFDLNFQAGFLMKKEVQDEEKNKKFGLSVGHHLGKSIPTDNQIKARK

Regarding `C=C(c1ccc(C(=O)OCc2c3c(n(C)c2C)C(=O)C=C(OC)C3=O)cc1)c1cc2c(cc1C)C(C)(C)CCC2(C)C`, the Drug metabolism entry in series [1] and in series [2] was “metabolite_notdetected” throughout.

With `C=C(c1ccc(C(=O)OCc2c3c(n(C)c2C)C(=O)C(C)=C(OC)C3=O)cc1)c1cc2c(cc1C)C(C)(C)CCC2(C)C`, the results for the Drug metabolism result in series [3] and in series [2] were “metabolite_detected” and “metabolite_notdetected”, respectively. The matching figures for `C=C(c1ccc(C(=O)OCc2cn(C)c3c2C(=O)C(OC)=CC3=O)cc1)c1cc2c(cc1C)C(C)(C)CCC2(C)C`: “metabolite_detected” and “metabolite_notdetected”. With `C=C(c1ccc(C(=O)OCc2c(C)c3c(n2C)C(=O)C=C(OC)C3=O)cc1)c1cc2c(cc1C)C(C)(C)CCC2(C)C`, the Drug metabolism result in series [4] and in series [2] was “metabolite_notdetected” each time. With `COC1=CC(=O)c2c(c(COc3ccc([N+](=O)[O-])c(C)c3)c(C)n2C)C1=O`, in series [3], the Drug metabolism entry is given as “metabolite_detected”.

Take `COC1=CC(=O)c2c(c(C)c(COc3ccc([N+](=O)[O-])c(C)c3)n2C)C1=O`: the Drug metabolism result in series [3] is recorded as “metabolite_detected”. `CCOC(=O)c1ccccc1` [ETHYL BENZOATE]: the Drug metabolism result in series [5] is listed as “metabolite_detected”.
